For 97 compounds, cytotoxicity results are on record in ChEMBL document CHEMBL4513216, “Probing the Open Global Health Chemical Diversity Library for Multistage-Active Starting Points for Next-Generation Antimalarials” (ACS Infect Dis, 2020).

This data set can be described thus: Toxicity liver stage against HepG2, at 10uM. It is filed as cell-based. More on the design: test concentration 10 uM, cell line HepG2-A16-CD81EGFP. The settings on record: human, HepG2-A16-CD81EGFP cells; read-out: INHIBITION
An outline of the steps: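 Uninfected HepG2-A16-CD81EGFP cells, 3 × 10^3 per well, 1536-well, plated on prespotted compound at 10 μM final, parasite-free screening media added to match infected plates; puromycin 10 μM positive, DMSO 0.5% negative; run in parallel with 48 h PbLuc assay at 37 °C, 5% CO2; viability by CellTiter-Glo luminescence, normalized to controls.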
For `OC1CCN(c2ccnc(NCCc3ccccc3Cl)n2)C1` (configuration not stated), the cytotoxicity at 10 µM came out at 39.3%.
Next, `COCCN1CCC(CNC(=O)Nc2ccc(-c3ccccc3)cc2)C1` (configuration not stated): -15.2%; `CCc1nc2c(c(NC3CCC3)n1)CCN(C(=O)CO)CC2`: 5.42%.
For `CCCc1cc(=O)[nH]c(-c2cccc(CN3CCN4CCCC4C3)c2)n1` (configuration not stated) the value was -15.2%; for `CCN(CC)C(=O)CS(=O)(=O)c1cc(OC)c(OC)cc1C`, -2.58%.
Next, `Cn1ccc2c(C(=O)N3CCC4(CCOC4)C3)cccc21` (configuration not stated): -152%.
On to `CCCNC(=O)c1ccc(-c2ccco2)[nH]c1=O`, for which the cytotoxicity at 10 µM is -5.68%.
For the compound `CN(Cc1ccccn1)C(=O)c1ccc2c(c1O)OC(C)(C)C2`, the cytotoxicity at 10 µM was -11.8%.
For the compound `O=C(O)c1cc(-c2ccoc2)cc(S(=O)(=O)NC2CC2)c1`, the cytotoxicity at 10 µM is -2.18%.
Next, `COc1ccc(CC(=O)N2CCCCC2Cn2cccn2)cc1` (configuration not stated): -11.3%; `O=C(Cc1cccnc1)N1C[C@@H]2CC[C@H]1CN(Cc1ccc(F)cc1)C2`: 4.54%.
For `CCN1CC2(CC1=O)CN(C(=O)c1ccoc1)CCN(C(=O)N(C)C)C2` (configuration not stated) the value was 4.26%; for `CCCN(CCC)C(=O)Cn1c(SC)nc2ccsc2c1=O`, 3.88%; for `CN(Cc1csc(-c2cccs2)n1)Cc1ncccc1C(=O)O`, -11.5%.
Next, `CC1CCCCN1c1nc2c(c(=O)[nH]1)CCN(Cc1ccccc1O)C2` (configuration not stated): -1.97%.
Consider `O=C(CCc1ccsc1)N1CCC(C(=O)O)(c2ccccc2)CC1`, for which the cytotoxicity at 10 µM stood at 12.4%.
Next, `COc1ccc(OCc2nc3cc4c(cc3c(=O)o2)OCCCO4)cc1`: 5.73%; `CC(C)(CN1CCC(Cc2ccc(C(=O)O)cc2)C1)N1CCOCC1` (configuration not stated): 2.17%.
Turning to `Cc1nc2cc(C3CCN(Cc4cccc(F)c4F)C3)nn2c(O)c1C` (configuration not stated), the cytotoxicity at 10 µM was 0.333%.
Next, `Cn1ccnc1C(O)(CCNCc1ccco1)C(F)(F)F` (configuration not stated): 1.66%; `Cc1ccc(NC(=O)N2CCCC(O)(CO)CC2)cc1Cl` (configuration not stated): 1.96%; `Cc1ncsc1CCN(C)Cc1cc2n(n1)CCN(Cc1ccco1)C2`: -4.93%.
For `Cn1ccnc1CN1C[C@@H](CN2CCCCCC2)[C@@H](CO)C1` the value was -2.63%.
Turning to `Cc1cnn(C2CN(CC(O)COCc3ccc4c(c3)OCO4)C2)c1` (configuration not stated), the cytotoxicity at 10 µM was -5.41%.
Next, `COc1cccc(CN2CCCC2c2c(C)nn(C)c2C)c1` (configuration not stated): -2.35%; `O=C(N1CCCC(n2cncn2)C1)C1(c2cccc(F)c2)CCCC1` (configuration not stated): 3.39%; `Cc1nnc(N2CCC(CCN(C)C)CC2)c(C#N)c1C`: -1.33%.
On to `CCN1CCC2(CC1)CC(CC(=O)N(C)C)c1ccc(F)cc12` (configuration not stated), for which the cytotoxicity at 10 µM was -98.6%.
For `CN(CC1(O)CCCN(c2ccccn2)C1)C(=O)Cc1ccsc1` (configuration not stated) the value was -1.11%.
For `CCc1c(C)nc2cc(C3CCN(Cc4ccccc4F)C3)nn2c1O` (configuration not stated) the value was 1.7%.
Next, `Cc1cc(N2CCCC(c3[nH]ncc3Cc3ccccc3)C2)nc(N)n1` (configuration not stated): 57.1%.
Regarding `COc1cc(Oc2cnc3ccccc3n2)ccc1CN1CCCC1`, the cytotoxicity at 10 µM was 5.27%.
Next, `CS(=O)(=O)c1ccc(O[C@H]2COCCN(Cc3ccncc3)C2)cc1`: -5.33%.
For `Cc1cccc(Nc2ccc(C3CCN(Cc4ncc[nH]4)CC3)nc2)n1` the value was -2.83%; for `CCOc1ccccc1CNCC1CCN(CC(C)O)CC1` (configuration not stated), -9.04%.
For `Cc1cnn(C2CCCN(C(=O)Cc3ccc(C#N)cc3)C2)c1` (configuration not stated) the value was -8.45%.
On to `O=C(O)[C@@H]1CN(Cc2ccc3nsnc3c2)C[C@H]1c1cccnc1`, for which the cytotoxicity at 10 µM is 4.46%.
For `COc1ccc2c(C(=O)N(C)C)cc(-c3cnc(N)nc3)nc2c1` the value was -3.3%; for `Cc1ccsc1CNC(=O)Cc1c(C)nc2c(c1C)c(=O)[nH]n2C`, -0.168%.
`CCn1ccnc1CN1CCN(CCC(=O)NC2CCCCC2)CC1`: the cytotoxicity at 10 µM is -12.3%.
For `NCC1Cc2cccc(-c3nccc(N4CCC(O)CC4)n3)c2O1` (configuration not stated) the value was -14.9%; for `O=C(c1ccc(N2CCCC2)nc1)N1CCCC(c2nccs2)C1` (configuration not stated), 15.4%.
For `Cc1noc(C)c1CN1CCC(c2ccnn2CCO)CC1`, the cytotoxicity at 10 µM is -9.73%.
Next, `Cc1nn(C)c(C)c1CC(=O)NCc1cccnc1N1CCOCC1`: -139%.
Next, `O=C(CCn1cncn1)Nc1ccc(F)cc1OCC1CC1`: -2.58%; `Cc1ccc(CC(=O)N2CCCC(c3cc(C(N)=O)[nH]n3)C2)cn1` (configuration not stated): -14.2%.
Next, `CCCn1c(=O)n(CCC(=O)N(C)Cc2ccc(C)o2)c2ccccc21`: -3.26%; `Cc1noc2nc(C3CCN(CC4=CCCOC4)CC3)cc(C(F)F)c12`: 0.307%.
`Cc1ccsc1CN1CCC(c2cc(C(C)C)n[nH]2)CC1`: the cytotoxicity at 10 µM is 1.13%.
Consider `CCCS(=O)(=O)NCc1cccnc1OCC`, for which the cytotoxicity at 10 µM is -7.87%.
Next, `CCNC(=O)c1ccnc(NCC2COc3cc(OC)ccc3C2)c1` (configuration not stated): 0.145%.
For `CN(C)CCOc1ccc(CNC(=O)c2cccc(Cl)c2Cl)cc1` the value was 15.5%.
Next, `N#Cc1cccc(N2CCC3(CC2)Nc2ccccc2NC3=O)n1`: 5.57%.
As to `CC(=O)N1CCCCCC1C1CCN(c2ncccc2C#N)CC1` (configuration not stated), the cytotoxicity at 10 µM was -7.13%.
Next, `Cc1ccc(C(=O)N2CCCS2(=O)=O)cc1Cl`: 2.29%.
Next, `COc1ccccc1C(=O)N1CC(=O)N(C2CCCCC2)CC(O)C1` (configuration not stated): -3.09%; `Cc1ccccc1C(=O)NC(C)c1cnn(C)c1` (configuration not stated): 15.7%; `COCC1N(S(=O)(=O)c2cn(C)cn2)C2CCC1(O)CC2` (configuration not stated): -2.04%.
Next, `CC(NS(C)(=O)=O)C(=O)N1CCCN(Cc2cscn2)CC1` (configuration not stated): -5.95%; `CCc1nc(CC(=O)N2CCN(c3cnccn3)CC2)cs1`: 1.97%; `Cc1nc2ccccc2n1CCNCc1cccc(C#N)c1`: -0.591%.
Consider `CC(Cc1cn(CCc2n[nH]c(=O)[nH]2)nn1)c1ccccc1` (configuration not stated), for which the cytotoxicity at 10 µM was -0.591%.
Next, `Cc1cc(O)nc(C2CCCN(Cc3ccncc3)C2)n1` (configuration not stated): -2.81%; `Cc1cc(N2CCN(Cc3ccnn3C)CC2)cc(C2CCCN2)n1` (configuration not stated): 6.97%.
In the case of `COc1ccc(C2SC(C)=Nc3c2c(=O)[nH]n3C2CCCCC2)cc1O` (configuration not stated), the cytotoxicity at 10 µM amounted to 1%.
For `O=C(C1CCOCC1)N1C[C@@H]2CN(Cc3ccsc3)CCO[C@@H]2C1` the value was -77.5%; for `O=C1COC2(CCN(Cc3ccoc3)CC2)CN1c1ccsc1`, 3.09%.
As to `COc1cc(C)cc(C(C(=O)O)N(C)Cc2ccon2)c1OC` (configuration not stated), the cytotoxicity at 10 µM was -3.41%.
For `CNC(=O)c1cn[nH]c1C1CCCN1C(=O)c1cccnc1` (configuration not stated) the value was -23.3%; for `Cc1cc(C(=O)N2CCCC2)ccc1NCC(=O)N1CCCCC1C` (configuration not stated), 5.12%.
Next, `Cn1c(C(F)(F)F)nn(CCNC(=O)Nc2ccccc2Cl)c1=O`: 13.4%.
Consider `Cc1oc2c(c1C(=O)N1C[C@H](O)[C@]3(CCCO3)C1)CCCC2`, for which the cytotoxicity at 10 µM was -0.4%.
For the compound `COc1cccc(S(=O)(=O)N2CCCCC2CCN2CCOCC2)c1` (configuration not stated), the cytotoxicity at 10 µM was -5.31%.
For `CCOc1nc2cnccc2n(CC(=O)NCCc2ccccc2)c1=O` the value was -6.29%; for `Cc1cc(-c2cnc(NCc3cccnc3)nc2C(C)C)on1`, 19.2%.
For `C[C@@H](NC(=O)c1cccn1C)c1c(-c2ccc(Cl)cc2)noc1C(=O)O` the value was 3%; for `Cc1cc(C(=O)N2CCc3nc(N4CCCC4)nc(C)c3CC2)c(C)o1`, -108%; for `O=C(O)[C@@]12CN(c3cnccn3)C[C@@H]1CN(C1CCCC1)C2`, -10.3%.
Next, `CN(Cc1ccccc1)c1ncccc1CNC1CN2CCC1CC2` (configuration not stated): 1.63%; `Cc1ccc(CS(=O)(=O)N2CC[C@H]3[C@H]2CCN3C)cc1`: -11.6%.
As to `CCOc1cccc(C2CC(=O)NCc3nc(N(C)C)sc32)c1` (configuration not stated), the cytotoxicity at 10 µM is -10.9%.
Next, `CCC(C)N(Cc1cccnc1)Cc1ccccc1Cn1cccn1` (configuration not stated): -43%; `COc1ccc(C(NCc2ccc(C#N)cc2)C2CC2)cc1` (configuration not stated): 7.18%.
Next, `Cc1ccc(N2CCc3ncnc(C4CC4)c3CC2)nn1`: -85%; `Cn1cc(CNCC2(N3CCCCC3)Cc3ccccc3C2)cn1`: -3.07%; `O=c1n(Cc2ccccc2F)nc2ncccn12`: -4.49%.
For `O=C(NCC1CCS(=O)(=O)C1)N(Cc1ccco1)C1CC1` (configuration not stated) the value was -136%.
As for `NC(=O)C1CCN(Cc2ccc(S(=O)(=O)N3CCCC3)o2)CC1`, the cytotoxicity at 10 µM was found to be 1.04%.
For `FC(F)(F)CCc1ccnc(N2CCN(Cc3ccccn3)CC2)n1`, the cytotoxicity at 10 µM was -27%.
For `O=C(c1ccc(CN2CC(n3cccn3)C2)cc1)N1CCCC1` the value was 9.56%; for `COC(=O)c1cc(OCC2CCC2)cc(C(=O)N[C@@H](C)CO)c1`, -2.18%.
As to `COCCN1CCN(S(=O)(=O)C2CC2)Cc2cccnc21`, the cytotoxicity at 10 µM amounted to 4.73%.
For `N#Cc1ccc(NC2CCN(CC(F)F)CC2)c(F)c1`, the cytotoxicity at 10 µM is -5.3%.
As to `O=C(c1cnccn1)N1CCC2(CCN(Cc3ccsc3)CC2)CC1`, the cytotoxicity at 10 µM is 1.2%.
Take `Cc1nc(N)ccc1CC1COc2ccccc2C1` (configuration not stated): the cytotoxicity at 10 µM turned out to be 3.79%.
For `COc1ccc(C(C(=O)O)N(C)CCN2CCCC2)c(C)c1` (configuration not stated) the value was 3.41%; for `COc1ccc(C)cc1C(=O)N1CCCC(n2cncn2)C1` (configuration not stated), -13.3%.
